According to ChEMBL document CHEMBL1811848 (Bioorg Med Chem Lett, 2011):
Active and inactive are the calls of the source. The rule behind the calls is not given here.

Experiments:
[1] = system: Rattus norvegicus; assay: Toxicity in male Wistar rat assessed as heart to body weight ratio at 30 mg/kg, po measured after 28 days (reference value: 0.383 +/- 0.012); format: organism-based; set-up: dose 30 mg/kg, route oral; conditions: in vivo, 672 h
[2] = system: Mus musculus; assay: Hypolipidemic activity in db/db mouse assessed as reduction in triglyceride level at 1 mg/kg, po; format: functional; set-up: scale not given: the % may be the effect or the level left
[3] = system: Rattus norvegicus; assay: Toxicity in female Wistar rat assessed as adrenal to body weight ratio at 3 mg/kg, po measured after 28 days (reference value: 0.028 +/- 0.001); format: organism-based; set-up: dose 3 mg/kg, route oral; conditions: in vivo, 672 h
[4] = biological target: T1, Peroxisome proliferator-activated receptor alpha (Homo sapiens) (UniProt Q07869); assay: Transactivation of human PPARalpha expressed in human HepG2 cells co-transfected with PPRE3-TK-Luc by luciferase reporter gene assay relative to WY14643; format: cell-based
T1 sequence (whole entry): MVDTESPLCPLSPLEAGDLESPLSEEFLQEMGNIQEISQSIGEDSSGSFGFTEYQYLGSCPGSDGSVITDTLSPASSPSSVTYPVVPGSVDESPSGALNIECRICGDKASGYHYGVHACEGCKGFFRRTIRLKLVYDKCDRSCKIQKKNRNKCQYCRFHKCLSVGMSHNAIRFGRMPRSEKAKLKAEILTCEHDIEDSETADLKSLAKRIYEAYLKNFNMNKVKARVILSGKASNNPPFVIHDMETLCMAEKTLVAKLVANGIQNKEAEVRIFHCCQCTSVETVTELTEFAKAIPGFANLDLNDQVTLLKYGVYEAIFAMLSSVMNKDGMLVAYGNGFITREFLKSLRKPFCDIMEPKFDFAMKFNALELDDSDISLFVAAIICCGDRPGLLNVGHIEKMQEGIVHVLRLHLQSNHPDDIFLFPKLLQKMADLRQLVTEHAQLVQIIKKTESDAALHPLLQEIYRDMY
Method in brief: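 Same HepG2 hPPARα or hPPARγ / PPRE3-TK-luc luciferase transactivation assay. Efficacy expressed as percent of maximal response, normalized to 100% for the reference agonist: WY-14643 for α, rosiglitazone for γ.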

[5] = system: Mus musculus; assay: Antihyperglycemic activity in db/db mouse assessed as reduction in plasma glucose level at 0.003 mg/kg, po; format: functional; set-up: scale not given: the % may be the effect or the level left
[6] = system: Rattus norvegicus; assay: Toxicity in male Wistar rat assessed as brain to body weight ratio at 30 mg/kg, po measured after 28 days (reference value: 0.658 +/- 0.015); format: organism-based; set-up: dose 30 mg/kg, route oral; conditions: in vivo, 672 h
[7] = system: Rattus norvegicus; assay: Toxicity in male Wistar rat assessed as urea level at 30 mg/kg, po measured after 28 days (reference value: 30.52 +/- 0.79 mg/dl); format: organism-based; set-up: dose 30 mg/kg, route oral; conditions: in vivo, 672 h
[8] = system: Rattus norvegicus; assay: Toxicity in male Wistar rat assessed as change in body weight at 3 mg/kg, po measured after 28 days relative to control; format: organism-based; set-up: dose 3 mg/kg, route oral; conditions: in vivo, 672 h
[9] = system: Rattus norvegicus; assay: Toxicity in male Wistar rat assessed as testes to body weight ratio at 30 mg/kg, po measured after 28 days (reference value: 1.075 +/- 0.106); format: organism-based, Testis; set-up: dose 30 mg/kg, route oral; conditions: in vivo, 672 h
[10] = system: Rattus norvegicus; assay: Toxicity in male Wistar rat assessed as Glucose level at 3 mg/kg, po measured after 28 days (reference value: 70 +/- 3.49 mg/dl); format: organism-based; set-up: dose 3 mg/kg, route oral; conditions: in vivo, 672 h
[11] = system: Rattus norvegicus; assay: Toxicity in female Wistar rat assessed as adrenal to body weight ratio at 30 mg/kg, po measured after 28 days (reference value: 0.028 +/- 0.001); format: organism-based; set-up: dose 30 mg/kg, route oral; conditions: in vivo, 672 h
[12] = system: Rattus norvegicus; assay: Toxicity in female Wistar rat assessed as SGPT level at 3 mg/kg, po measured after 28 days (reference value: 30.44 +/- 1.59 U/L); format: organism-based; set-up: dose 3 mg/kg, route oral; conditions: in vivo, 672 h
[13] = system: Rattus norvegicus; assay: Toxicity in male Wistar rat assessed as hemoglobin level at 30 mg/kg, po measured after 28 days (reference value: 13.66 +/- 0.23 g/dl); format: organism-based; set-up: dose 30 mg/kg, route oral; conditions: in vivo, 672 h
[14] = system: Rattus norvegicus; assay: Toxicity in male Wistar rat assessed as spleen to body weight ratio at 30 mg/kg, po measured after 28 days (reference value: 0.215 +/- 0.007); format: organism-based; set-up: dose 30 mg/kg, route oral; conditions: in vivo, 672 h
[15] = system: Rattus norvegicus; assay: Toxicity in male Wistar rat assessed as change in body weight at 30 mg/kg, po measured after 28 days relative to control; format: organism-based; set-up: dose 30 mg/kg, route oral; conditions: in vivo, 672 h
[16] = system: Mus musculus; assay: Hypolipidemic activity in db/db mouse assessed as reduction in triglyceride level at 0.01 mg/kg, po; format: functional; set-up: scale not given: the % may be the effect or the level left
[17] = system: Rattus norvegicus; assay: Toxicity in male Wistar rat assessed as albumin level at 30 mg/kg, po measured after 28 days (reference value: 3.66 +/- 0.10 g.dl); format: organism-based; set-up: dose 30 mg/kg, route oral; conditions: in vivo, 672 h
[18] = system: Mus musculus; assay: Hypolipidemic activity in db/db mouse assessed as reduction in triglyceride level at 0.1 mg/kg, po; format: functional; set-up: scale not given: the % may be the effect or the level left
[19] = system: Rattus norvegicus; assay: Toxicity in female Wistar rat assessed as heart to body weight ratio at 3 mg/kg, po measured after 28 days (reference value: 0.403 +/- 0.010); format: organism-based; set-up: dose 3 mg/kg, route oral; conditions: in vivo, 672 h
[20] = biological target: T2, Peroxisome proliferator-activated receptor delta (Homo sapiens) (UniProt Q03181); assay: Transactivation of human PPARdelta expressed in human HepG2 cells co-transfected with PPRE3-TK-Luc by luciferase reporter gene assay; format: cell-based
T2 sequence (whole entry): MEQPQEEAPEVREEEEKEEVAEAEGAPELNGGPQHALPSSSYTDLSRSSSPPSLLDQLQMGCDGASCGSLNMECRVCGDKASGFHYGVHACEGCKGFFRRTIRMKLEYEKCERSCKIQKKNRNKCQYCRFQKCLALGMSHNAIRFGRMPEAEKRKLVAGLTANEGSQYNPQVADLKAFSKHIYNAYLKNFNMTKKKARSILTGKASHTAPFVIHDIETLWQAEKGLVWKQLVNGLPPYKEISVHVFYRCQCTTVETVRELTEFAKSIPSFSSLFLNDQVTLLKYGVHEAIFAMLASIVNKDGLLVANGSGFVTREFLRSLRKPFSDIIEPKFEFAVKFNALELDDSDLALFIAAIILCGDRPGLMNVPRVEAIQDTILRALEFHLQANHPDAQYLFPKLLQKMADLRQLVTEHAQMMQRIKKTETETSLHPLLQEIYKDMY
Method in brief: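 HepG2 cells transfected with pSG5 vector carrying hPPARα, hPPARγ or hPPARδ cDNA, co-transfected with PPRE3-TK-luc. Firefly luciferase activity measured with a commercial kit. β-galactosidase activity read on an ELISA reader. Controls: WY14643 (α), rosiglitazone (γ), GW501516 (δ).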

[21] = system: Mus musculus; assay: Antihyperglycemic activity in db/db mouse assessed as reduction in plasma glucose level at 0.03 mg/kg, po; format: functional; set-up: scale not given: the % may be the effect or the level left
[22] = system: Rattus norvegicus; assay: Toxicity in male Wistar rat assessed as spleen to body weight ratio at 3 mg/kg, po measured after 28 days (reference value: 0.215 +/- 0.007); format: organism-based; set-up: dose 3 mg/kg, route oral; conditions: in vivo, 672 h
[23] = system: Rattus norvegicus; assay: Toxicity in female Wistar rat assessed as liver to body weight ratio at 30 mg/kg, po measured after 28 days (reference value: 3.091 +/- 0.087); format: organism-based; set-up: dose 30 mg/kg, route oral; conditions: in vivo, 672 h
[24] = system: Rattus norvegicus; assay: Toxicity in male Wistar rat assessed as thymus to body weight ratio at 3 mg/kg, po measured after 28 days (reference value: 0.081+/- 0.013); format: organism-based; set-up: dose 3 mg/kg, route oral; conditions: in vivo, 672 h
[25] = system: Rattus norvegicus; assay: Toxicity in female Wistar rat assessed as kidney to body weight ratio at 30 mg/kg, po measured after 28 days (reference value: 0.733 +/- 0.007); format: organism-based; set-up: dose 30 mg/kg, route oral; conditions: in vivo, 672 h
[26] = system: Rattus norvegicus; assay: Toxicity in male Wistar rat assessed as liver to body weight ratio at 30 mg/kg, po measured after 28 days (reference value: 3.257 +/- 0.067); format: organism-based; set-up: dose 30 mg/kg, route oral; conditions: in vivo, 672 h

Emax [4]: 116% | Activity [20]: inactive
SMILES: CCO[C@@H](Cc1ccc(OCCc2nc(-c3ccc(C)s3)oc2C)cc1)C(=O)O
Ratio [1]: 0.479 | Activity [2]: 64.2% | Ratio [3]: 0.02 | Activity [5]: 47.1% | Ratio [6]: 0.757 | Activity [7]: 34.58 mg/dL | Activity [8]: 33.99% | Ratio [9]: 1.356 | Activity [10]: 75.74 mg/dL | Ratio [11]: 0.022 | Activity [12]: 22.46 U/L | Activity [13]: 12.46 g/dL | Ratio [14]: 0.252 | Activity [15]: 24.01% | Activity [16]: 6.6% | Activity [17]: 4.12 g/dL | Activity [18]: 49.4% | Ratio [19]: 0.46 | Activity [21]: 52.1% | Ratio [22]: 0.223 | Ratio [23]: 7.075 | Ratio [24]: 0.089 | Ratio [25]: 0.915 | Ratio [26]: 8.099
